Activity calls are given as the source filed them. The rule behind the calls is not given here.
Key:
[1] = Antiproliferative activity against temperature-sensitive rat lymphatic endothelial cells assessed as cell viability at 10 uM after 48 hrs by MTS assay; type: functional; details: read-out: Activity
In short: (§1)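 TR-LE cells kept on type I collagen-coated dishes in HuMedia-EB2/EG + 10% FBS at permissive 33 °C. Seeded at 8 × 10^3 cells/well in DMEM + 10% FBS on collagen I-coated plates. Allowed 3 h to adhere, then exposed to compounds (final 0.1–100 μM) for 48 h. Viability by MTS assay. Final DMSO ≤0.5% (v/v).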

Endothelial cell = assay: Antiproliferative activity against temperature-sensitive rat lymphatic endothelial cells assessed as cell viability at 100 uM after 48 hrs by MTS assay; type: functional, cell-based; in short: as §1
HeLa = assay: Antiproliferative activity against human HeLa cells after 48 hrs by MTS assay; type: functional, cell-based
In short: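 HeLa cells grown in EMEM + 10% FBS at 37 °C, 5% CO2. Seeded at 3 × 10^3 cells/well in EMEM + 10% FBS, incubated 24 h, then exposed to compounds for 48 h. Viability read by MTS assay. Final DMSO ≤0.5% (v/v). IC50 from viability.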

[2] = Antiproliferative activity against temperature-sensitive rat lymphatic endothelial cells after 48 hrs by MTS assay; details: Endothelial cell

Row | IC50 (HeLa) | Structure (SMILES) | Activity (Endothelial cell) | other results
1 |  | C#CC(=O)/C=C/CCCCCCCCCC/C=C/C(O)C#C (stereo unspecified) |  | viability at 10 µM [1]: 78%
2 |  | C#CC(=O)/C=C/CCCCCC | inactive | 
3 |  | C#CC(O)/C=C/CCCCCC (stereo unspecified) | inactive | 
4 | 1.7 nM | CC(=O)O[C@H]1C(=O)[C@@]2(C)[C@H]([C@H](OC(=O)c3ccccc3)[C@]3(O)C[C@H](OC(=O)[C@H](O)[C@@H](NC(=O)c4ccccc4)c4ccccc4)C(C)=C1C3(C)C)[C@]1(OC(C)=O)CO[C@@H]1C[C@@H]2O [PACLITAXEL] |  | 
5 | 4.3 nM | CC[C@]1(O)C[C@H]2CN(CCc3c([nH]c4ccccc34)[C@@](C(=O)OC)(c3cc4c(cc3OC)N(C=O)[C@H]3[C@@](O)(C(=O)OC)[C@H](OC(C)=O)[C@]5(CC)C=CCN6CC[C@]43[C@@H]65)C2)C1 [VINCRISTINE] |  | IC50 [2]: 80 nM

— ChEMBL document CHEMBL2406939, “Structure, synthesis, and biological activity of a C-20 bisacetylenic alcohol from a marine sponge Callyspongia sp” (J Nat Prod, 2013)
